Shown is part of a subset that was picked to be rich in hits.
B2AR ag = human beta-2 adrenergic receptor agonism by FAP | P07550 | Am2.2-beta2AR cells, FAP receptor internalization, flow cytometry | response, % (concentration not given with the values) | 340,000 compounds, 0.43% hits | AID 504454;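 active means response above a set limit, near 3 SD of response in nonfluorescent compounds, cut at about 42% in these data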
Target sequence (P07550 whole entry, looked up): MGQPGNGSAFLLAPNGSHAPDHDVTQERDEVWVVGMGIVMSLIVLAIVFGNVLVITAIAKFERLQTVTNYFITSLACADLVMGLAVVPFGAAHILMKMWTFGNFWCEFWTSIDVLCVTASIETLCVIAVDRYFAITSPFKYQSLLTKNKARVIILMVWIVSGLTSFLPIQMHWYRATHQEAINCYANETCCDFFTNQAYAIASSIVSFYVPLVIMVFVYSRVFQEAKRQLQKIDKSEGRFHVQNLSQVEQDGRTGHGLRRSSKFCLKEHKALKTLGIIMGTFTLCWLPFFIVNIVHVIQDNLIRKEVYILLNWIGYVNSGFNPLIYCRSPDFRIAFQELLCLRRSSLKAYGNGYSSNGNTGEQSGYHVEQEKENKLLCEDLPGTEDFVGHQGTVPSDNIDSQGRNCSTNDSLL
Dynein cargo inh = dynein cargo transport inhibition; 3617.4 mouse cells, GR-EGFP nuclear translocation imaging; test concentration mostly 20 µM; stimulated with dexamethasone, 1 µM; stronger effect = lower value; z-score, hits read low; 220,000 compounds, 0.47% hits; AID 1381;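 active means plate z-score of nuclear minus cytoplasmic receptor signal below a set negative limit, without overly bright fluorescence or cell loss, cut at about -3.5 in these data, passing the limit was not always enough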;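 further: z-score of nuclear minus cytoplasmic ring GR-EGFP intensity difference per well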
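Buffer or medium: tet-free, stripped-serum medium; reagent: dexamethasone at 1.0 µM final, 30 min; incubation: 48 h induction, 1 h compound, 30 min dex at 37 °C; measured by: formaldehyde fixation, Hoechst nuclear stain, 10x automated fluorescence imaging; read-out: nuclear-to-cytoplasmic GR-EGFP distribution per well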
pCIP destab = p/CIP protein destabilization; 290,000 compounds, 0.01% hits; Q05BA5; F442A p/CIP-EGFP cells, EGFP fluorescence, 16 h; decrease of EGFP signal, % at 10 µM;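 active means EGFP signal decrease of at least 30% at 10 µM or well 3 SD below plate mean, unless failing retest; inactive means the rest, including hits failing retest or dose response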
CHOP inhibitor = CHOP inhibition in unfolded protein response; CHO-K1 CHOP-promoter luciferase, tunicamycin-induced, 15-18 h; inhibition, % at 10 µM; 220,000 compounds, 3.8% hits; AID 2732;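 active means compounds that reduced the stress-induced luciferase reporter signal by more than about 70% of percent inhibition, limit read from the data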;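 further: 0% = tunicamycin plus vehicle and 100% = wells without tunicamycin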
UPR XBP1 act = adaptive UPR (XBP1) activation; CHO-XBP1 luciferase reporter, IRE1-XBP1 UPR activation, luminescence; percent of tunicamycin response, DMSO as zero; activation, % at 20 µM; 330,000 compounds, 0.33% hits;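 active means versus positive control, 20 µM dose yields 30% or more activation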;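 further: 100% = tunicamycin at 10 µg/mL and 0% = DMSO only wells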
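Material: CHO-XBP1 cells stably carrying IRE1-XBP1-driven luciferase reporter / Amount: 1000 cells per well / Compound: 20 µM, 1% DMSO / Times: 6 h treatment, 37 °C / Detection: luciferase luminescence / Measure: % activation of reporter signal versus tunicamycin and DMSO controls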
UPR CHOP act = activators of apoptotic arm of unfolded protein response (CHOP); CHO-CHOP luciferase reporter, UPR activation, luminescence; percent of tunicamycin response over DMSO baseline; activation, % at 10 µM; 330,000 compounds, 0.34% hits;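 active means at 10 µM dose, activation of 40% or more, normalized to positive control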;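 further: 100% = tunicamycin at 10 µg/mL and 0% = DMSO alone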
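Test system: CHO-CHOP cells, stable luciferase reporter of PERK-eIF2a-CHOP signalling | Quantity: 500 CHO-CHOP cells per well | Buffer or medium: F12 plus 10% serum | Compound dosing: 10 µM single point, 0.5% DMSO | Schedule: 6 h compound treatment, 37 °C | Signal: Luciferase luminescence | Control set: Tunicamycin high control, DMSO low control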
* hit, by the source's call; . = no result given.

SMILES | B2AR ag | Dynein cargo inh | pCIP destab | CHOP inhibitor | UPR XBP1 act | UPR CHOP act
CCN(C[C@H]1N[C@@](Cc2ccccc2)(C(=O)OC)[C@H]2C(=O)N(C)C(=O)[C@@H]12)S(=O)(=O)c1ccc(OC)cc1 | 3.7 | . | . | . | 0.0 | -2.1
O=C(COC(=O)CCSc1ccccc1Cl)Nc1ccc(F)cc1F | 7.7 | -1.18 | -1.7 | 71.8* | -5.4 | 1.3
CCCCn1c(-c2csc3c2CCCC3)n[nH]c1=S | . | -0.944 | -13.2 | 12.2 | 2.5 | 0.1
Cc1ccc(-c2cc3nc(-c4ccccc4)cc(N)n3n2)cc1 | -10.8 | -0.047 | -13.7 | 77.7* | 0.6 | 3.5
O=C(COc1ccc2c(c1)CCC2)N1CCN(c2cccc(C(F)(F)F)c2)CC1 | -5.6 | -0.782 | -4.0 | 85.7* | 1.2 | -1.9
CC(=O)c1cccc(NC(=O)NCCS(C)=O)c1 (stereo unspecified) | -2.5 | -0.788 | -2.5 | 15.8 | 1.2 | 0.3

Compound activity (PubChem)
